ChEMBL document CHEMBL1123129, “Hypolipidemic activity of indan-1,3-dione derivatives in rodents” (J Med Chem, 1985)

Legend:
[1] = target: Acetyl-coenzyme A synthetase, cytoplasmic (Mus musculus) (UniProt Q9QXG4); experiment: In Vivo effect for the hypolipidemic activity on Acetyl-coenzyme A synthetase in CF1 mice after 16 days of oral administration at a dose of 20 mg/kg; format: functional, organism-based; set-up: dose 20 mg/kg
Method in brief: (§1)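 CF1 male mice are dosed orally at 10–60 mg/kg per day for 16 days, with 1% CMC as the control vehicle. Liver is homogenized at 10% in 0.25 M sucrose + 0.001 M EDTA, pH 7.2. Enzymes are assayed by literature methods, with Lowry protein. Activity is given as % of control (X ± SD, N = 6), with p from Student's t test.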

[2] = target: T1, ATP-citrate synthase (Mus musculus) (UniProt Q91V92); experiment: In Vivo effect for the hypolipidemic activity on ATP-Citrate Lyase in CF1 mice after 16 days administered orally at a dose of 60 mg/kg; format: organism-based; set-up: dose 60 mg/kg; method in brief: as §1
T1 sequence (whole entry): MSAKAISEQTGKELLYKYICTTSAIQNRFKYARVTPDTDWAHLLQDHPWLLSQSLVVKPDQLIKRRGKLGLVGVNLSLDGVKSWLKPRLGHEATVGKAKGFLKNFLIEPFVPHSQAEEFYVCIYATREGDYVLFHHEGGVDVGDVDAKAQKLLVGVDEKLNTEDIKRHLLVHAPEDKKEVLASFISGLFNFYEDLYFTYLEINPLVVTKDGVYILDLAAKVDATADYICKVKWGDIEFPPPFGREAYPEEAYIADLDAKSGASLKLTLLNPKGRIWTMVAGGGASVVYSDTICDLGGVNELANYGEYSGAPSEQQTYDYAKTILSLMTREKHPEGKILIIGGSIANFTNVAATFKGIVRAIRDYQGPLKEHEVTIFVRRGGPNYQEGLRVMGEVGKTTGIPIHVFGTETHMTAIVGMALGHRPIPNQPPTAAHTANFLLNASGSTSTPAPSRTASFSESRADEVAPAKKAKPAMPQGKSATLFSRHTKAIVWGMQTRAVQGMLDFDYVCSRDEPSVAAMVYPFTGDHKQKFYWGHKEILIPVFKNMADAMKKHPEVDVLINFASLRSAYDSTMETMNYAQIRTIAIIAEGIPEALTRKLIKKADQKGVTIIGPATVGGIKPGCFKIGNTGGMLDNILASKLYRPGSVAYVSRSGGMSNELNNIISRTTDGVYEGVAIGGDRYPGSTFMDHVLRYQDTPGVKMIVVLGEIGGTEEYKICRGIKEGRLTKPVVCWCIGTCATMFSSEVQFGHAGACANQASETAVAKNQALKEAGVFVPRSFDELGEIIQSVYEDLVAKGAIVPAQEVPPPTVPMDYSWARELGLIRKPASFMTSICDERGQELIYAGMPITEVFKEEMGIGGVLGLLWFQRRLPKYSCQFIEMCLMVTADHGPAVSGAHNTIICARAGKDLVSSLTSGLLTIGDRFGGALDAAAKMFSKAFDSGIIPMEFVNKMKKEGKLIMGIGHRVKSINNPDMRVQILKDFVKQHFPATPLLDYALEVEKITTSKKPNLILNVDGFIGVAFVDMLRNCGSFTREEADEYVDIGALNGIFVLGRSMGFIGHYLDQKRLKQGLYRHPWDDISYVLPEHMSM

Mus musculus [3] = experiment: Compound was evaluated for the hypolipidemic activity in CF1 male mice at a dose of 10 mg/kg orally for Serum triglyceride at 16th day; format: functional; conditions: route oral
Method in brief: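 CF1 male mice received the agent orally in 1% CMC at 10–60 mg/kg per day. Tail-vein blood was taken on days 9 and 16. Serum cholesterol was measured by modified Liebermann–Burchard on duplicate 25-µL samples, and serum triglyceride on day 16 in duplicate 50-µL samples. Values are % of vehicle control, mean ± SD, N = 6; Student's t test.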

Mus musculus [4] = experiment: Hypolipidemic activity in CF1 male mice at a dose of 20 mg/kg per day, serum cholesterol measured on the 9th day; format: functional
Method in brief: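 CF1 male mice (~30 g) were given 20 mg/kg per day ip at 11:00 a.m.; N = 6 per group. Tail-vein serum was collected in nonheparinized microcapillaries. Cholesterol was measured on days 9 and 16 by modified Liebermann–Burchard on duplicate 25 µL samples. Triglyceride was measured on day 16 in a separate group, duplicate 50 µL. Values are % control ± SD; Student's t test.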

[5] = target: Acetyl-coenzyme A synthetase, cytoplasmic (Mus musculus) (UniProt Q9QXG4); experiment: In Vivo effect for the hypolipidemic activity on Acetyl-coenzyme A synthetase in CF1 mice after 16 days of oral administration at a dose of 60 mg/kg; format: functional, organism-based; set-up: dose 60 mg/kg; method in brief: as §1
Mus musculus [6] = experiment: In Vivo effect for the hypolipidemic activity on Hepatic lipoprotein lipase in CF1 mice after 16 days administered orally at a dose of 20 mg/kg; format: functional; conditions: route oral; method in brief: as §1
Mus musculus [7] = experiment: In Vivo effect for the hypolipidemic activity on Hepatic lipoprotein lipase in CF1 mice after 16 days administered orally at a dose of 60 mg/kg; format: functional; conditions: route oral; method in brief: as §1
Mus musculus [8] = species on record: Mus musculus; experiment: In Vitro evaluation for the CF1 liver enzyme activity on Mitochondrial citrate exchange at concentration 50 uM; format: functional
Method in brief: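 Mouse liver enzymes assayed in vitro on 10% homogenates of CF1 male mouse liver, with test drug added at 50–200 μM. Each enzyme follows a published procedure. Protein is measured by Lowry. Activity is given as % of untreated control (X ± SD, N = 6).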

Rattus norvegicus [9] = experiment: Compound was evaluated for the hypolipidemic activity at 20 mg/kg per day orally for 14 days on neutral lipids content in rat feces.; format: functional; conditions: route oral
Method in brief: (§2)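 Male Sprague–Dawley rats were dosed orally for 14 days. Liver, small intestine and a 24-h fecal collection were lipid-extracted. Extracts were assayed for cholesterol (modified Liebermann–Burchard), triglyceride (enzymatic kit), neutral lipids, phospholipids and protein. Values are % of 1% CMC vehicle control, mean ± SD, N = 6.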

Rattus norvegicus [10] = experiment: Compound was evaluated for the hypolipidemic activity at 20 mg/kg per day orally for 14 days on triglycerides content in rat VLDL; format: functional; conditions: route oral
Method in brief: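 Male Sprague–Dawley rats (~300 g) were dosed orally each day. Blood was drawn from the abdominal vein. Lipoprotein fractions (chylomicron, VLDL, LDL, HDL) were separated by the Hatch–Lees and Havel methods. Each fraction was assayed for cholesterol, triglyceride (enzymatic kit), neutral lipids, phospholipids and Lowry protein. Values are % of 1% CMC vehicle control, N = 6.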

Rattus norvegicus [11] = experiment: Compound was evaluated for the hypolipidemic activity at 20 mg/kg per day orally for 14 days on triglycerides content in rat liver; format: functional; conditions: route oral; method in brief: as §2
Rattus norvegicus [12] = experiment: Compound was evaluated for the hypolipidemic activity at 20 mg/kg per day orally for 14 days on protein content in rat feces.; format: functional; conditions: route oral; method in brief: as §2

Chain of Acetyl-coenzyme A synthetase, cytoplasmic (Mus musculus) (Q9QXG4 whole entry): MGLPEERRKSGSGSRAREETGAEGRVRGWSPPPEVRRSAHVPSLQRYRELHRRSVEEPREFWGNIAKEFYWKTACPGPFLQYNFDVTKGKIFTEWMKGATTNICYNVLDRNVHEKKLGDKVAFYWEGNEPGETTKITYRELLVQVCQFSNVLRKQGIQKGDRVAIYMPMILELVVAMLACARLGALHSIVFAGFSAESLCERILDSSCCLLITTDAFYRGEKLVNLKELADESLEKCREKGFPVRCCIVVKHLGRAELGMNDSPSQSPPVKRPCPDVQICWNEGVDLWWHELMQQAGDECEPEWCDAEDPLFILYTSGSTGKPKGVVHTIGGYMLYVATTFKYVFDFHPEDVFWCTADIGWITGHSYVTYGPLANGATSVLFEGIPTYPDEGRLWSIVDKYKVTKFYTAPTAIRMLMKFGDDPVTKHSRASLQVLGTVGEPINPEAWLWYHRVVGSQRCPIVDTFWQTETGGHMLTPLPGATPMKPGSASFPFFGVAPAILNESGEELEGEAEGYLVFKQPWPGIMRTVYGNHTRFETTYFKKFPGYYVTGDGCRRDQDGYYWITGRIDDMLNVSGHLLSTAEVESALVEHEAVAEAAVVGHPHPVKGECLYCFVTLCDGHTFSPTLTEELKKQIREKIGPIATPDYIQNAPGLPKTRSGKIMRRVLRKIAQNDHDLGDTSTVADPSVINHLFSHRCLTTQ

Control [1]: 72%
Control [2]: 93%
Control [5]: 99%
Structure (SMILES): COc1ccc(C2C(=O)c3ccccc3C2=O)cc1 [ANISINDIONE]
Control (Mus musculus [3]): 64%
Serum cholesterol, % of control (Mus musculus [4]): 58%
Control (Mus musculus [6]): 82%
Control (Mus musculus [7]): 89%
Control (Mus musculus [8]): 36%
Control (Rattus norvegicus [9]): 101%
Control (Rattus norvegicus [10]): 72%
Control (Rattus norvegicus [11]): 37%
Control (Rattus norvegicus [12]): 99%
